Source: PubChem
The list is not random: actives were taken first. Their share in the collection is about 4.3%.
CHO parental Ca – counter-screen: ATP calcium response change in parental CHO cells; parental CHO-K1, ATP-induced calcium, Fluo-8 fluorescence; inhibition, % at 5.6 µM; 330,000 compounds, 0.63% hits;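 active = inhibition above that plate's mean sample inhibition plus 3 SD, cut at about 26% in these data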;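 note: 0% = ATP-challenged DMSO wells and 100% = DMSO wells without ATP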
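Material – parental CHO cells · Reagent – ATP stimulus · Compound – single nominal dose of 5.6 µM per compound · Detection – Fluo-8 fluorescence · Read-out basis – percent inhibition of calcium signal · Controls – ATP-challenged DMSO wells low, unchallenged DMSO wells high · Repeats – no replicates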
GalR3 antag – blocks the human galanin receptor 3; inhibition, % at 3 µM; O60755; 360,000 compounds, 0.44% hits; HEK293 GalR3-CNG cAMP membrane potential fluorescence; galR3 body fused to GalR1 C-terminus;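 active = inhibition above the screen-wide average plus 3 SD, cut at about 13% in these data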;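 note: forskolin and galanin both at EC90 stimulate the cells; cAMP rise reported by CNG channel membrane potential dye signal; 0% = forskolin plus galanin with DMSO and 100% = forskolin alone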
Target sequence (O60755 1-299 limits assumed): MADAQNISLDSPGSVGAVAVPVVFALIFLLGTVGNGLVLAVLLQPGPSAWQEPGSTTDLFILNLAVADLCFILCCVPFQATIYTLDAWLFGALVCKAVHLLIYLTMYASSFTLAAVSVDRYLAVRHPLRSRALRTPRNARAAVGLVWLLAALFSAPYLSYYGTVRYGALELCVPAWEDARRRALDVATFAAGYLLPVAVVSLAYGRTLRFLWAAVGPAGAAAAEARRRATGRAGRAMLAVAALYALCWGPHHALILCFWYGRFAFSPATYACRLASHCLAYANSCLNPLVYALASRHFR
TAAR1 antag – antagonists of human TAAR1. Q96RJ0. CHO RD-HGA16 TAAR1, Fluo-8 calcium fluorescence, antagonist. inhibition, % at 3 µM. 360,000 compounds, 1.5% hits;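 active = inhibition above a per-plate cutoff, the mean inhibition of test compounds on that plate plus 3 SD, cut at about 49% in these data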;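 note: 0% = DMSO plus EC80 beta-PEA response and 100% = DMSO alone without agonist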
Target sequence (Q96RJ0 whole entry, looked up): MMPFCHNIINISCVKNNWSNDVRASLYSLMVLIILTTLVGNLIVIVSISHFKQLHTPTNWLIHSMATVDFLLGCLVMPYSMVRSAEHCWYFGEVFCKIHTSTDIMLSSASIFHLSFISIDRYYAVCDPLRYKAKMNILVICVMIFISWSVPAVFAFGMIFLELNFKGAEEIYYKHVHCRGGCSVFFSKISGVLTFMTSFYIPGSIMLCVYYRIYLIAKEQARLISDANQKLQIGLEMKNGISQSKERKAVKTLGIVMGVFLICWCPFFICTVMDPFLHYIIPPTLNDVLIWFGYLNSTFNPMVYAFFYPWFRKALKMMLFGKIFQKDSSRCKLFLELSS
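Assay system: RD-HGA16 CHO cells with stable hTAAR1 and Gα16 / Reagent: EC80 β-phenethylamine stimulus / Doses: 3 µM, single point / Timing: dye loading 75 min at 37 °C, then 30 min room temperature / Measured by: Fluo-8 intracellular calcium dye fluorescence, real-time kinetic reads / Controls: vehicle wells and EC80 agonist wells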
OX1R antag-1 – antagonists of human orexin 1 receptor; 330,000 compounds, 0.43% hits; CHO/OX1R cells, Fluo-8 calcium fluorescence, orexin A; AID 434989; inhibition, % at 5 µM;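 active = inhibition above its plate's threshold, mean inhibition of all tested compounds on the plate plus 3 SD, cut at about 37% in these data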;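 note: 0% = orexin A challenge wells and 100% = SB-334867-A antagonist wells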
TAAR1 ag – agonists of human TAAR1. Q96RJ0. CHO RD-HGA16 TAAR1, Fluo-8 calcium fluorescence; vehicle wells 0%, saturating PEA agonist 100%. activation, % at 3 µM. 360,000 compounds, 0.99% hits;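 active = activation above the mean activation of all test compounds in the run plus 3 SD, cut at about 38% in these data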
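Test system: RD-HGA16 (CHO) cells co-expressing Gα16 and hTAAR1 | Doses: Single dose, 3 µM | Schedule: 17-24 h seeding, 75 min 37 °C dye, 30 min RT | Evaluation: % activation from peak over basal fluorescence ratio, DMSO-to-PEA scaled | Technique: Kinetic Fluo-8 calcium fluorescence | Benchmarks: Low control DMSO, high control PEA (EC100)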
OX1R antag-2 – OX1R (human) antagonism. O43613. OX1R-expressing cells, FRET antagonist read-out. inhibition, % at 6.6 µM. 330,000 compounds, 1.8% hits; in the data active = inhibition mostly above about 38%, no sharp cut-off; inactive = mostly below about 40%;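 note: 0% = agonist challenge alone and 100% = reference antagonist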
* hit, by the source's call; nt = no result given.

SMILES	CHO parental Ca	GalR3 antag	TAAR1 antag	OX1R antag-1	TAAR1 ag	OX1R antag-2
COc1ccc(OC)c(C2=NS(=O)(=O)N(C)C(C(=O)NCc3cccs3)=C2)c1	-11	-6	26	-10	43*	11
CCNc1c2c3c(cccc3n(C)c1=O)C(=O)c1ccccc1-2	69*	nt	nt	89*	nt	30
CCCc1cc(=O)oc2cc(C)cc(OCC(=O)Nc3ccc(CN4CCOCC4)cc3)c12	-21	0	-13	-13	5	5
Cc1ccc(S(=O)(=O)N2[C@@H](c3ccc(Cl)cc3)C(C(=O)O)=CC[C@H]2c2ccc(Cl)cc2)cc1	2	2	55*	12	2	58*
COC(=O)[C@]12CCCCC=C1N(Cc1ccc3c(c1)OCO3)C(=O)[C@H](CC(=O)N1CCCC1)C2	nt	-6	54*	nt	14	nt
CC1(C(=O)NS(=O)(=O)c2ccccc2Cl)CCN1C(=O)CC1CC1 (stereo not drawn)	nt	1	-16	nt	1	nt
O=C(NC(=S)Nc1ccccn1)c1ccc([N+](=O)[O-])cc1	-7	5	8	2	3	27
Cc1cccc(-c2noc(CN(C(=O)C(c3ccccc3)c3ccccc3)C(C)C)n2)c1	69*	-2	2	-9	2	43*
Cc1ccc(C(=O)Nc2ccncc2)cc1S(=O)(=O)N1CCCCC1	nt	-8	11	nt	4	nt
O=C(NCC1CCN(C(=O)C(=O)c2cc3ccccc3o2)CC1)c1ccncc1	nt	4	-8	nt	2	nt
O=C(Cc1csc(NC(=O)Nc2ccc(Cl)cc2)n1)NC1CCCC1	35*	-5	46	14	13	16
O=C1c2ccccc2-c2nc3ccccc3cc21	-3	-9	-11	-3	2	58*
O=C(OCc1cn([C@H]2CN(C(=O)C3CCCCC3)[C@@H](c3ccc(Cl)cc3)C[C@@H]2O)nn1)c1ccccc1	nt	-7	-7	nt	2	nt
O=C(COC(=O)c1cc(Br)ccc1O)Nc1ccc2c(c1)OCCO2	13	-5	51*	-6	14	32
CC(C)(C)C(=O)OCCNc1nc(-c2ccccc2)nc2ccccc12	-17	-10	28	-13	0	72*
O=[N+]([O-])c1ccc(NC(=S)NCc2ccc(F)cc2)cc1	74*	-8	38	-22	12	27
CCCNC(=O)Cn1c(=O)/c(=C\c2ccc(-c3ccc([N+](=O)[O-])cc3)o2)s/c1=C\C(=O)C(C)(C)C	59*	nt	nt	75*	nt	12
O=C(Nc1ccccc1)NC1CCS(=O)(=O)C1 (stereo not drawn)	-5	-2	-8	-6	8	-2
CN(CC(=O)Nc1cccc(S(=O)(=O)N2CCCC2)c1)CC(=O)Nc1ccc(Cl)c(C(F)(F)F)c1	54*	-2	31	-3	26	14
CC(C)Oc1ccc(C(CCN)C2CCCCC2)cc1 (stereo not drawn)	6	-11	11	-17	47*	-5
CC(=O)c1sc(NC(=O)c2cc(-c3ccccc3)nn2-c2ccccc2)nc1C	-18	-3	3	-5	0	66*
CC(=O)Nc1ccc(S(=O)(=O)N(C)c2ccc(OCC(=O)Nc3ccccc3C(C)=O)cc2)cc1	nt	2	55*	nt	13	nt
COC(=O)c1cc(=O)nc(NN=C2c3ccccc3-c3ccccc32)s1	nt	-4	13	nt	0	nt
CN(C)C(=O)c1cnc(Cc2c[nH]c3ccccc23)c(I)c1	nt	-7	-2	nt	3	nt
C=CC[C@@H](CC(=O)N[C@H](CO)Cc1ccccc1)C(=O)N[C@@H](COC(=O)[C@H](CC=C)CC(=O)OC(C)(C)C)Cc1ccccc1	-18	-9	50*	9	13	12
SMILES	CHO parental Ca	GalR3 antag	TAAR1 antag	OX1R antag-1	TAAR1 ag	OX1R antag-2
O=C(Nc1ccccc1N1CCCCC1)c1cccc([N+](=O)[O-])c1	-24	-2	-22	-46	-1	19
COc1cccc(NC(=O)CN(C)C(=O)c2cn(-c3ccccc3)nc2-c2cccs2)c1	1	-6	61*	9	11	51*
COc1ccc(C(=O)c2ccc(Cl)cc2)c(OC)c1OC	nt	-5	-12	nt	1	nt
O=C(NC(NC(=S)Nc1ccc(Cl)cc1)C(Cl)(Cl)Cl)c1ccco1 (stereo not drawn)	4	-10	16	-1	17	22
Cc1ccc(Cn2cc(CN(C)C3CN(Cc4cn(Cc5ccc(C)cc5)nn4)S(=O)(=O)C3)nn2)cc1 (stereo not drawn)	nt	-6	-18	nt	3	nt
Cc1cc(C)nc(/N=C(\N)Nc2ccc(-c3ccccc3)cc2)n1	24	-7	64*	2	58*	15
CCN(C(=O)CN1CCC(C(=O)OC)CC1)c1c(N)n(Cc2ccccc2)c(=O)[nH]c1=O	6	-3	3	2	1	-1
O=C(Nc1ccc(F)cc1F)Nc1ccc(F)cc1F	-4	-2	7	-24	6	15
CCOC(=O)C1=C(C)Nc2ccccc2N=C1NC(=O)C1CCN(C(=O)c2ccccc2C)CC1	-13	-7	49*	-4	10	8
C/C(=N/OCC(=O)NCCCCCCNC(=O)CO/N=C(/C)c1cccs1)c1cccs1	-23	-5	-6	-14	6	71*
CCCNC(=O)c1ccc(CN2CCc3ccccc3C2)cc1	-4	-1	6	-23	6	28
O=C(NC(c1ccc(-c2ccccc2)cc1)c1cnccn1)C1CCN(CCCOc2ccccc2)CC1 (stereo not drawn)	nt	-11	28	nt	21	nt
CC1CN(C(=O)COC(=O)Cc2c(Cl)cccc2Cl)CC(C)O1 (stereo not drawn)	-13	-6	-23	-7	2	5
CC(C)[C@H](NC(=O)c1ccc(Cl)cc1Cl)C(=O)OCc1nc2ccsc2c(=O)[nH]1	nt	-5	-22	nt	3	nt
O=S(=O)(c1ccc(F)cc1)N1CCCc2nc(-c3ccc(F)cc3)ccc21	nt	-7	0	nt	0	nt
CCCCC#Cc1ccc(C(=O)NNC(=O)Nc2ccccc2)o1	35*	0	8	-19	11	5
CCOc1ccc(-c2nnc(-c3cccs3)o2)cc1	-12	-3	-1	-25	1	21
O=c1[nH]cc(F)c(=O)n1C1OC(CO)C(O)C1O (stereo not drawn)	nt	-6	-7	nt	3	nt
O=S(=O)(Nc1cccc(S(=O)(=O)N2CCCC2)c1)c1ccc(Br)cc1	nt	-8	-4	nt	2	nt
O=C(NCCc1ccccc1)/C(=C\c1cccc([N+](=O)[O-])c1)NC(=O)c1ccco1	-13	-1	-16	-23	37	53*
O=C1CCc2cccc(O)c2N1	nt	0	-29	nt	11	nt
